Reference: ChEMBL document CHEMBL4765486, “Novel Nonsecosteroidal Vitamin D Receptor Modulator Combined with Gemcitabine Enhances Pancreatic Cancer Therapy through Remodeling of the Tumor Microenvironment” (J Med Chem, 2021)
Active and inactive are the calls of the source. Unless noted, the rule behind the calls is not given here.

Columns and labels:
[1] = target: T1, Vitamin D3 receptor (Homo sapiens, UniProt P11473); assay: Binding affinity to VDR (unknown origin) by fluorescence polarization assay
T1 sequence (P11473 whole entry): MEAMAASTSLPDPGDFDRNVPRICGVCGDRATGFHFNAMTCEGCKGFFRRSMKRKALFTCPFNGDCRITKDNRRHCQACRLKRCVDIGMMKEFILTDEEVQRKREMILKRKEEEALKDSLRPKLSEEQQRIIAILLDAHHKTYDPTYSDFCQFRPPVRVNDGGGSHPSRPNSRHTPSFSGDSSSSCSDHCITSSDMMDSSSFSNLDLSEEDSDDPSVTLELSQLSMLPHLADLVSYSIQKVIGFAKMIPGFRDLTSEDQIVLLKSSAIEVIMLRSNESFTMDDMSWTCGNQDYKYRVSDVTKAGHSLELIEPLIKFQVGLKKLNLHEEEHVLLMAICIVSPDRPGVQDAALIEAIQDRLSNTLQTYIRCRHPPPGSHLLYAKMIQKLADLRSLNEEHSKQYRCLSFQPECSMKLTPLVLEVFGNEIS
How it was run: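 Competitive VDR binding was measured by PolarScreen fluorescence polarization, in triplicate.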

[2] = tested on: DSL-6A/C1; assay: (§1) Potentiation of gemcitabine-induced antitumor activity against luciferase-tagged rat DSL-6A/C1 cells and GFP-tagged LTC-14 cells co-inoculated in orthotropic xenograft BALB/c nude mouse model of pancreatic cancer assessed as decrease in density of tumor tissue at 500 ug/kg, ip administered once every 3 days for 12 days coadministered with gemcitabine at 100 mg/kg and measured after 3 days post last dose by hematoxylin and eosin staining based assay; assay type: functional, organism-based; conditions: dose 500.0 µg/kg, time 12.0 day
How it was run: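 In the same orthotopic co-inoculation model, mice received gemcitabine 100 mg/kg ip every 3 days plus compound 500 μg/kg ip for 12 days. Animals were sacrificed 3 days after the last dose. Pancreatic tumour sections were stained with H&E for tissue structure and with Masson's trichrome for collagen deposition, imaged at ×100.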

[3] = tested on: LTC-14; assay: Inhibition of rat LTC-14 cells activation assessed as inhibition of Hgf mRNA expression at 0.5 uM treated under conditioned media of DSL-6A/C1 cells for 24 hrs by q-PCR analysis; assay type: functional, cell-based
How it was run: (§2)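 LTC-14 PSCs were exposed for 24 h to conditioned medium from rat DSL-6A/C1 cancer cells containing compound at 0.5 μM. Pdgfa, Pdgfb, Fgf2, Hgf and Periodin mRNA were quantified by RT-qPCR. Three repeats, mean ± SD versus CM alone.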

[4] = tested on: LTC-14; assay: Inhibition of rat LTC-14 cells activation assessed as inhibition of Fgf mRNA expression at 0.5 uM treated under conditioned media of DSL-6A/C1 cells for 24 hrs by q-PCR analysis; assay type: functional, cell-based; how it was run: as §2
[5] = tested on: DSL-6A/C1; assay: as §1, with “reduction” for “decrease”, “in” for “in density of”, “volume” for “tissue”, “IVIS optical imaging analysis” for “hematoxylin and eosin staining based assay”; assay type: functional, organism-based; conditions: dose 500.0 µg/kg, time 12.0 day
How it was run: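 DSL-6A/C1-luci and LTC-14-GFP cells were co-inoculated orthotopically into the pancreas of nude mice, n=5 per group. Treatment began 7 days after grafting (methods) or 14 days (text). Gemcitabine 100 mg/kg ip every 3 days, alone or with compound 500 μg/kg or calcipotriol 60 μg/kg in ethanol/polyoxyethylene castor oil/saline (1:1:18), for 12 days. Tumour growth was followed by bioluminescence imaging.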

[6] = tested on: LTC-14; assay: Inhibition of rat LTC-14 cells interaction with DSL-6A/C1 cells in conditioned media assessed as inhibition of PDGF-A protein expression at 0.5 uM measured after 24 hrs by Western blot analysis; assay type: functional, cell-based
How it was run: (§3)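 LTC-14 cells were treated for 24 h with DSL-6A/C1 conditioned medium plus compound (0.5 μM). Proteins were separated on 10% SDS-PAGE, transferred to PVDF and probed with rabbit anti-PDGF-A or anti-POSTN, with β-actin as loading reference.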

[7] = tested on: LTC-14; assay: Inhibition of rat LTC-14 cells activation assessed decrease in TGF-beta1 induced Acta2 mRNA expression at 0.5 uM incubated for 24 hrs by q-PCR analysis; assay type: functional, cell-based
How it was run: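 Immortalized rat PSC line LTC-14, about 1×10^5 cells per well, was grown 24 h at 37 °C in 5% CO2. Cells then received compound (0.5 μM) plus TGF-β1 for 24 h; TGF-β1 is stated as 0.5 ng/mL in the text and 5 ng/mL in the methods. Col1a1 and Acta2 mRNA were measured by RT-qPCR. Mean ± SD versus TGF-β1 alone.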

[8] = target: T2, Vitamin D3 receptor (Homo sapiens) (UniProt P11473); assay: Binding affinity to VDR (unknown origin) at 1 uM by fluorescence polarization assay relative to calcipotriol; conditions: filed as agonist
T2 sequence (whole entry): T1 sequence (P11473 whole entry)
How it was run: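 PolarScreen VDR competitor fluorescence polarization assay with compounds at 1 μM in triplicate. Read-out used 535 nm excitation and 590 nm emission filters.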

[9] = tested on: LTC-14; assay: Inhibition of rat LTC-14 cells interaction with DSL-6A/C1 cells in conditioned media assessed as inhibition of POSTN protein expression at 0.5 uM measured after 24 hrs by Western blot analysis; assay type: functional, cell-based; how it was run: as §3
[10] = tested on: LTC-14; assay: Inhibition of rat LTC-14 cells activation assessed as inhibition of PDGFB mRNA expression at 0.5 uM treated under conditioned media of DSL-6A/C1 cells for 24 hrs by q-PCR analysis; assay type: functional, cell-based; how it was run: as §2

CCn1cc(C(CC)(CC)c2ccc(OCC(C)O)c(C)c2)cc1C(=O)NCCN1CCN(C)CC1 (stereo not given)
IC50 [1]: 57.2 nM
Activity [2]: Active
inhibition [3]: Active
inhibition [4]: Active
TGI [5]: Active
inhibition [6]: Active
inhibition [7]: Active
RBA [8]: 89%
inhibition [9]: Active
inhibition [10]: Active
